The values that follow come from ChEMBL document CHEMBL1148598, “Rational design and enantioselective synthesis of (1R,4S,5R,6S)-3-azabicyclo[3.3.0]octane-4,6-dicarboxylic acid - a novel inhibitor at human glutamate transporter subtypes 1, 2, and 3” (J Med Chem, 2006).

Test [1] has as its target Excitatory amino acid transporter 1 (Homo sapiens, UniProt P43003). As to the kind of experiment: Activity against human EAAT1 transfected in HEK293 cells. The class given is cell-based. The method in brief:
(§1)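 HEK293 lines stably expressing the human transporter were grown on poly-D-lysine plates in DMEM with 10% dialyzed FBS, pen/strep and 1 mg/mL G-418. After 16-24 h, cells were put in Krebs buffer (pH 7.4) containing inhibitor and loaded with FMP dye for 30 min at 37 °C. Plates were read at 30 °C (ex 530/em 560 nm) up to 1 min after adding 30 µM Glu. Runs were in triplicate, ≥3 times. IC50 was converted to Ki by Cheng-Prusoff.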

Test [2] addresses Excitatory amino acid transporter 2 (Homo sapiens, UniProt P43004). As to the kind of experiment: Activity against human EAAT2 transfected in HEK293 cells. The class given is cell-based. An outline of the steps:
as §1

Test [3] deals with T1, Excitatory amino acid transporter 3 (Homo sapiens, UniProt P43005).
T1 sequence (P43005 whole entry): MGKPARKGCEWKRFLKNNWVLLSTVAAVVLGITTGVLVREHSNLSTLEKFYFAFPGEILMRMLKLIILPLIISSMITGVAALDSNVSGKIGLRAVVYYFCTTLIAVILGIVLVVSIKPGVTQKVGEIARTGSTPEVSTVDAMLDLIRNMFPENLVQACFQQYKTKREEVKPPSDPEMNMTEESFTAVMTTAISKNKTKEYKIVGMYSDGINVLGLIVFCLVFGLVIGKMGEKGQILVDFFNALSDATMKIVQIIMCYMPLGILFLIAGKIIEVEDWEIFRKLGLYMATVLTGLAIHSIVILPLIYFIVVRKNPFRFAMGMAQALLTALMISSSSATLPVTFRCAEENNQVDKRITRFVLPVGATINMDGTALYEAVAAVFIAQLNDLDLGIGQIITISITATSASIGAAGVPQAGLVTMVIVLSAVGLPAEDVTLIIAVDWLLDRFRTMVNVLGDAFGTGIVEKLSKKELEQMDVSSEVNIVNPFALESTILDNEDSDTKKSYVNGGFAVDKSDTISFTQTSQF
As to the kind of experiment: Activity against human EAAT3 transfected in HEK293 cells. The class given is cell-based. An outline of the steps: as §1

The target in test [4] is Metabotropic glutamate receptor 2 (Homo sapiens, UniProt Q14416). As to the kind of experiment: Activity against mGluR2.
The target in test [5] is Glutamate receptor ionotropic, AMPA (Rattus norvegicus, UniProt P19490+P19491+P19492+P19493). As to the kind of experiment: Displacement of [3H]AMPA from AMPA receptor in rat brain. It counts as tissue-based. An outline of the steps:
(§2)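 Radioligand binding used rat brain membranes prepared by the Ransom and Stec method. Ligands were 5 nM [³H]AMPA for AMPA sites, 5 nM [³H]KAIN for kainate sites and 2 nM [³H]CGP 39653 for NMDA sites, and the value is reported as IC50.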

The target in test [6] is Glutamate receptor ionotropic, kainate. As to the kind of experiment: Displacement of [3H]KAIN from kainate receptor in rat brain. The class given is tissue-based. The method in brief: as §2
Another test concerns the target Glutamate NMDA receptor. As to the kind of experiment: Displacement of [3H]CGP-39653 from NMDA preferring iGlu receptor in rat brain. The class given is tissue-based.
Test [7] has as its target Metabotropic glutamate receptor 1 (Homo sapiens, UniProt Q13255). As to the kind of experiment: Activity against mGluR1.

Where only a bound is given, the exact number is not on record here.

What is called Ki is a measure of affinity in units of concentration, obtained from inhibition or displacement. A high value points to lower affinity. The EC50 is the midpoint of the concentration-response curve. Low readings indicate higher potency in that assay, high ones lower potency in that assay. One may read the IC50 as the concentration at which inhibition is half-maximal. The low end stands for greater potency in that assay, the high end for weaker potency in that assay.

Chain of Excitatory amino acid transporter 2 (P43004 whole entry): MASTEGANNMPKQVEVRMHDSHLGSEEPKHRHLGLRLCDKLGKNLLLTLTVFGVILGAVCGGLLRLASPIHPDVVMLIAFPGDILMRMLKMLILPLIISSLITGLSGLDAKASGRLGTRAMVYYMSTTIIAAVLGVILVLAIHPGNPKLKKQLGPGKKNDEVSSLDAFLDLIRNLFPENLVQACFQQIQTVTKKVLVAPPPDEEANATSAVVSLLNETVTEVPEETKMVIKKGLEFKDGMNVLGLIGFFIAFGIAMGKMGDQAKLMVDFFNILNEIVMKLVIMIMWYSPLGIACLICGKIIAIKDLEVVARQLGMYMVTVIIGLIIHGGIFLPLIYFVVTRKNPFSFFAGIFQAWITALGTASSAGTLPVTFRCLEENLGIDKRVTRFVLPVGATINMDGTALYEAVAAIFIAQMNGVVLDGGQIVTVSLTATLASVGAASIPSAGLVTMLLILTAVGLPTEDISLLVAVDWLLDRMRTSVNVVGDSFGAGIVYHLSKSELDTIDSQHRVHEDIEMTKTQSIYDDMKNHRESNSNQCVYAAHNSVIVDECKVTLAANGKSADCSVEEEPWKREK
Chain of Excitatory amino acid transporter 1 (P43003 whole entry): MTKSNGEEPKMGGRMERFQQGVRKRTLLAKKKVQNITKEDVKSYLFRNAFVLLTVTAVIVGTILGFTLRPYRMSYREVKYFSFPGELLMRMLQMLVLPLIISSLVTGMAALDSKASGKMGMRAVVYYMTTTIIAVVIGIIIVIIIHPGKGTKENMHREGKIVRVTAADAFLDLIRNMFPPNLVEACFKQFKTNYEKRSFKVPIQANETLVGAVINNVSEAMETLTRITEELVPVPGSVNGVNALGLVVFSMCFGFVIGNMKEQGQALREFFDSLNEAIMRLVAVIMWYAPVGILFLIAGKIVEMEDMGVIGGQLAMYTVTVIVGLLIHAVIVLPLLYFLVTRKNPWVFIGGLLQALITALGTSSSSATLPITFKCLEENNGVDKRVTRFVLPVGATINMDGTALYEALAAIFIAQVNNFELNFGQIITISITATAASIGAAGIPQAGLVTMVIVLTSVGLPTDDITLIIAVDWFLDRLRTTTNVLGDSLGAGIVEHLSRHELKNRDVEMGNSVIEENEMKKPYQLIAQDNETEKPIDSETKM
Chain of Metabotropic glutamate receptor 2 (Q14416 whole entry): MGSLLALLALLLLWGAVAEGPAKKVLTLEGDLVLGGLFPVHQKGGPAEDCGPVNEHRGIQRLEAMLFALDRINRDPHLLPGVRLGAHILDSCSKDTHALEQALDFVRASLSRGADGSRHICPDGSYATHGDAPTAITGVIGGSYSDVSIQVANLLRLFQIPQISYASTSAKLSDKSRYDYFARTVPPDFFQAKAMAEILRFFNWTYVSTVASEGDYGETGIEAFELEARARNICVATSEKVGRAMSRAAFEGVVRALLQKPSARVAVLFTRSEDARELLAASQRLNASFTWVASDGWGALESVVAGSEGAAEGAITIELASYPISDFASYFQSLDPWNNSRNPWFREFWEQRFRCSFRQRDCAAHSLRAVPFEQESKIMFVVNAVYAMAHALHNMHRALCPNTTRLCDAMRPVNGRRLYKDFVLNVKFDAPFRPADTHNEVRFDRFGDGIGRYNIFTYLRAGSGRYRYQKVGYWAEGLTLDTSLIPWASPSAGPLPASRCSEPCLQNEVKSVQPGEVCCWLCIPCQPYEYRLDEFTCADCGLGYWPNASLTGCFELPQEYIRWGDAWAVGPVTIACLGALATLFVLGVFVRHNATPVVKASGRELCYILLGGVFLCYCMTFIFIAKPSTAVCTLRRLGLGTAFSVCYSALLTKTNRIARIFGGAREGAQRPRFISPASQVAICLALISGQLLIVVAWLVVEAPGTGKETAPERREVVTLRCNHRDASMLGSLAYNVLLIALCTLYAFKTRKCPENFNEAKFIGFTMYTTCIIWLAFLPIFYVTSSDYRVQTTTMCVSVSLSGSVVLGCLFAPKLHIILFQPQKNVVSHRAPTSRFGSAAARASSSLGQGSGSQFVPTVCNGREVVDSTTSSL
Chain of Metabotropic glutamate receptor 1 (Q13255 whole entry): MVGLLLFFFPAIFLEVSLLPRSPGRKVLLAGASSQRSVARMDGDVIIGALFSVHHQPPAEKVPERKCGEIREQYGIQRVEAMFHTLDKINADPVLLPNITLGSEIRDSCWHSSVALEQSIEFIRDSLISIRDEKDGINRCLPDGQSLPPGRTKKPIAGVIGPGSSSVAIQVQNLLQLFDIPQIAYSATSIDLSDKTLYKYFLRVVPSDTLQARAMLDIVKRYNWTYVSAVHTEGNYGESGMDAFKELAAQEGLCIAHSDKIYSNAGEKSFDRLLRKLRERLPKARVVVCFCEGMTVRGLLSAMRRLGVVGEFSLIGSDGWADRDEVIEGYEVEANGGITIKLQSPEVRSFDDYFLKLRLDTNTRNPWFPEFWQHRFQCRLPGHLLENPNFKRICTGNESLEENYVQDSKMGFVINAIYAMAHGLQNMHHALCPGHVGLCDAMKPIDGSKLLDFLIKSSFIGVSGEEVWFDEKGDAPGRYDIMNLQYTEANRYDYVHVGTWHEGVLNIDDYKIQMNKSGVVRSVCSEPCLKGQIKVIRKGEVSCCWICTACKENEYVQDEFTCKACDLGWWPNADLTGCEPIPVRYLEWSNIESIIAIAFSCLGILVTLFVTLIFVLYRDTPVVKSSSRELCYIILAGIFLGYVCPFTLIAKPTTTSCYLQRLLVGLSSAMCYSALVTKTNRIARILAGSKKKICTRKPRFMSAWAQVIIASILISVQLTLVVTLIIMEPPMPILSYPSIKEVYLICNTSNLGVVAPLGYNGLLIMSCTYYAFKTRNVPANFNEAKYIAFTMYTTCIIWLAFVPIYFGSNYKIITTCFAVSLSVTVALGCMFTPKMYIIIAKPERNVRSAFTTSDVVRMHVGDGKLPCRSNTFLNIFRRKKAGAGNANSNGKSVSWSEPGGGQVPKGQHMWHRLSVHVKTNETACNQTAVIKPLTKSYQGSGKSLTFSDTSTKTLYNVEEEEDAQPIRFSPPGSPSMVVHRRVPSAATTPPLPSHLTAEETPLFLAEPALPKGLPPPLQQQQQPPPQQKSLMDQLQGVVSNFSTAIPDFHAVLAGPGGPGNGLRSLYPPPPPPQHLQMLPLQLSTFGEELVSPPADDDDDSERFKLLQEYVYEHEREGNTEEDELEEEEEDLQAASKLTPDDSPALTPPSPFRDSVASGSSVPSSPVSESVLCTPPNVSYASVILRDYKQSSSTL

For the molecule `O=C(O)[C@H]1CC2CC1[C@@H](C(=O)O)N2` (stereo partly specified), the Ki in test [1], in test [2] and in test [3] was more than 400 µM in each case.

`O=C(O)[C@H]1CC[C@H]2CN[C@H](C(=O)O)[C@H]21`: the figures for the EC50 in test [4] and in test [7] were 1000 µM and more than 1000 µM, respectively. Moreover, the Ki worked out at 127 µM in test [1], 52 µM in test [2], 46 µM in test [3] and 2.9 µM on Glutamate NMDA receptor. In addition, the IC50 in test [5] is more than 100 µM; in test [6] it was 14 µM.
